According to ChEMBL document CHEMBL4196230, “Design, Synthesis, and Blood-Brain Barrier Transport Study of Pyrilamine Derivatives as Histone Deacetylase Inhibitors” (ACS Med Chem Lett, 2018):
pIC50: −log10 of the molar value.

What was measured:
[1] = target: T1, Protein deacetylase HDAC6 (Mus musculus) (UniProt Q9Z2V5); test: Inhibition of mouse HDAC6 expressed in 293T cells at 100 uM using Ac-KGLGK(Ac)-MCA as substrate measured after 30 mins by fluorescence assay relative to control
T1 sequence (whole entry): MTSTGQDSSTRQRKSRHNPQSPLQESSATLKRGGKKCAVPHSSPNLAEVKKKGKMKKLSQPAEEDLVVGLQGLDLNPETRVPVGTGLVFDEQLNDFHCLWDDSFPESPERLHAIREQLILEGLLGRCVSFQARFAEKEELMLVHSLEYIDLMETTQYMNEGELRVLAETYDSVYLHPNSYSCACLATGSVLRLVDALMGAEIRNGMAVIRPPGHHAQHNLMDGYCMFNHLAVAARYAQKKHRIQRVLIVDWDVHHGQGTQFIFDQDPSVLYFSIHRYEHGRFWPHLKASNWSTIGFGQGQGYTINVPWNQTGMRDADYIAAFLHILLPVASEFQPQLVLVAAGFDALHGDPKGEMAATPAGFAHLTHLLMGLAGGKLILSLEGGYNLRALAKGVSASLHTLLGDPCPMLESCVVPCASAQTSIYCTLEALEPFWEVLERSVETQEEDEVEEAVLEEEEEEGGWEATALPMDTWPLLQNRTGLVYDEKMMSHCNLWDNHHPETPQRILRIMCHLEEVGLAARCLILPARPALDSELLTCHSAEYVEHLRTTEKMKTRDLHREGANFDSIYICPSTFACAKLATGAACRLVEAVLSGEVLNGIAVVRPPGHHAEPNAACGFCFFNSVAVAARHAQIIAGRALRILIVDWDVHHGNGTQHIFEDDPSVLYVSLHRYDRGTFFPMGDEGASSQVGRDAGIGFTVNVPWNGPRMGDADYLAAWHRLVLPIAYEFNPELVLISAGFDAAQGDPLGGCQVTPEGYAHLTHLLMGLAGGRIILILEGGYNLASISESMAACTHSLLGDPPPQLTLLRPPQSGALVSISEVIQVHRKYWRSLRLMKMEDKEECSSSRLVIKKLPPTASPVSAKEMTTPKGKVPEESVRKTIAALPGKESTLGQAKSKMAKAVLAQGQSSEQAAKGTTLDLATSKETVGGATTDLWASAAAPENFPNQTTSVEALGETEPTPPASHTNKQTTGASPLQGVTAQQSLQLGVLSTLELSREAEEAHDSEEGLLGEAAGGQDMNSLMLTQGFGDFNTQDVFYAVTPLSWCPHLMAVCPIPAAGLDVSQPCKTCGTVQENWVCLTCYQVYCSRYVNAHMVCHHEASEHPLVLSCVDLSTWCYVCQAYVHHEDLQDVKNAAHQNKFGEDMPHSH

Histone deacetylase 2 = Histone deacetylase 2 (Homo sapiens, UniProt Q92769); test: Inhibition of recombinant human C-terminal FLAG-tagged HDAC2 expressed in baculovirus infected Sf9 insect cells using HDAC substrate 3 measured after 30 mins by fluorescence assay
Histone deacetylase 2, sequence (Q92769 whole entry, the tested form may be a part): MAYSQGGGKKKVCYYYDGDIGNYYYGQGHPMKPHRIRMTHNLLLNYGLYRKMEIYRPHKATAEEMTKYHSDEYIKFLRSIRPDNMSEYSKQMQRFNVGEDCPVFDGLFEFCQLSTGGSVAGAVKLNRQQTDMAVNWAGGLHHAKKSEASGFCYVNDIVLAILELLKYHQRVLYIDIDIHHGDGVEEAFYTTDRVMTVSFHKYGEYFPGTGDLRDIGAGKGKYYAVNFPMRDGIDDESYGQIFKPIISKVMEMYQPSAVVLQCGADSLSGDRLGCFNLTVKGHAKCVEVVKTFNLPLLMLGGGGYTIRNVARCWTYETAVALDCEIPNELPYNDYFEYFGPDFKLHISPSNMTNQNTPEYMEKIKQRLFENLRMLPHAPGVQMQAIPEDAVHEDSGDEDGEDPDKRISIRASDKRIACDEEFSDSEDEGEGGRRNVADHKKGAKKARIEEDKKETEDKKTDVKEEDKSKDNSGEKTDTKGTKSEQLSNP

[2] = target: Histone deacetylase 4 (Homo sapiens) (UniProt P56524); test: Inhibition of N-terminal GST tagged/C-terminal His tagged human recombinant HDAC4 (627 to 1084 residues) expressed in baculovirus infected insect cells at 30 uM using HDAC class 2a substrate measured after 30 mins by fluorescence assay relative to control
Histone deacetylase 4 (Homo sapiens), sequence (P56524 whole entry, the tested form may be a part): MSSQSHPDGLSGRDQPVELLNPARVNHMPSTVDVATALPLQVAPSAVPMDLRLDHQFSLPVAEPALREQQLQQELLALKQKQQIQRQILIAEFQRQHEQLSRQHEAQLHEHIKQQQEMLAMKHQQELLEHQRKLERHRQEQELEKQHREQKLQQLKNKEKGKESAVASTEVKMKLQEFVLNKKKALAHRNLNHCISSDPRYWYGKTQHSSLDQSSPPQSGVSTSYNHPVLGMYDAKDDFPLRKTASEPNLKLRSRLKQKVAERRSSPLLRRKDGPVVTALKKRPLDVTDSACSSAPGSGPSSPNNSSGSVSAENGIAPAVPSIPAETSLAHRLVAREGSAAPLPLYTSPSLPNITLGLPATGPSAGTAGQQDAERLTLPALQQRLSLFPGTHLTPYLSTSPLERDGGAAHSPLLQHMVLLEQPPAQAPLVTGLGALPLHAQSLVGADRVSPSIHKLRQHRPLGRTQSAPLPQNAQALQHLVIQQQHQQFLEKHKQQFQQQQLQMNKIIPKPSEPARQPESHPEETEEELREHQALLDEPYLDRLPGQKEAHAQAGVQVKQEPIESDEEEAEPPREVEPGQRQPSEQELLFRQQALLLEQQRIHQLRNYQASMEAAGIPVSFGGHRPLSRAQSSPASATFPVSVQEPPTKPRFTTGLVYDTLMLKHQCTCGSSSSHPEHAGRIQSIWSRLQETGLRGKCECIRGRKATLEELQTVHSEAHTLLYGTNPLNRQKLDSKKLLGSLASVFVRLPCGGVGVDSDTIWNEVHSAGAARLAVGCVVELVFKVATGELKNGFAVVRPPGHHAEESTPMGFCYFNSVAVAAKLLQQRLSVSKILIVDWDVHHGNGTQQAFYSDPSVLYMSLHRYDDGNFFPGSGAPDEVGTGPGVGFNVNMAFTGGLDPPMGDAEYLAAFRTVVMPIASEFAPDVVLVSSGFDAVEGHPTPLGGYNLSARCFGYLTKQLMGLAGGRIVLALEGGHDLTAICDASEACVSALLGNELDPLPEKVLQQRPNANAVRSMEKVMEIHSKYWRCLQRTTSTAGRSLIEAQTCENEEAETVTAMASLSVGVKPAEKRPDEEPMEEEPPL

[3] = target: T2, Protein deacetylase HDAC6 (Homo sapiens) (UniProt Q9UBN7); test: Inhibition of recombinant human HDAC6 expressed in baculovirus infected insect cells at 30 uM using HDAC substrate 3 measured after 30 mins by fluorescence assay relative to control
T2 sequence (whole entry): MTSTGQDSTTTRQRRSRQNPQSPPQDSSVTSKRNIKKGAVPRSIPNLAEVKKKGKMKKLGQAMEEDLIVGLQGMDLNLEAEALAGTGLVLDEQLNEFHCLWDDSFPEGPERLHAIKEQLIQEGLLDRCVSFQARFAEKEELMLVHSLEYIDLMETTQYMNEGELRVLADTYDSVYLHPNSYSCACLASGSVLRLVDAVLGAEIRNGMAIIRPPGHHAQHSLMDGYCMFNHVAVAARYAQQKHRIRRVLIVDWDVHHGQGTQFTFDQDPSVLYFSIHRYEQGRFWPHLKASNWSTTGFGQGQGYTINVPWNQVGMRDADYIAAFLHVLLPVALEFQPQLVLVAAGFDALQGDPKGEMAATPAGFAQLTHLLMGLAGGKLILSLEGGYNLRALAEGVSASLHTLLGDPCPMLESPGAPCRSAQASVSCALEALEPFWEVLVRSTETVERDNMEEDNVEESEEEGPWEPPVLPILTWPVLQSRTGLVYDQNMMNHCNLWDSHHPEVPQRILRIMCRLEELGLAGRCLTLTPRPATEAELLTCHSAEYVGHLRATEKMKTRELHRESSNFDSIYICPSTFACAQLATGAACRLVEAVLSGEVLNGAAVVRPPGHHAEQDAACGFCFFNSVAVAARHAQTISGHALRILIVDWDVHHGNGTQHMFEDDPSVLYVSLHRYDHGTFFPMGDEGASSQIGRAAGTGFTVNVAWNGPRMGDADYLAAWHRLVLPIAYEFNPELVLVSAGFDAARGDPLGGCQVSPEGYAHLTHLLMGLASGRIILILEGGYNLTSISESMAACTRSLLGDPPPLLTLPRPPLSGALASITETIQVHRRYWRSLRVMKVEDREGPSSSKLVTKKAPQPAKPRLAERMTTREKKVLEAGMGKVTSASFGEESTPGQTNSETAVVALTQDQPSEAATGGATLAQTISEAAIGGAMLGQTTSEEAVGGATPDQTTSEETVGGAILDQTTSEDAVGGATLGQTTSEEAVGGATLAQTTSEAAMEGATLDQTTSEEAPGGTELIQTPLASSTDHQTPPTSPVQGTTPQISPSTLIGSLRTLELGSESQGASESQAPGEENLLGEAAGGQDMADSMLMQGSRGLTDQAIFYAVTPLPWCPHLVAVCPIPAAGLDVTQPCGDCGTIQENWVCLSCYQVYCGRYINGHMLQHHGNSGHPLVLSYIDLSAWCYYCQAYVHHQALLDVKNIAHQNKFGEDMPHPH

[4] = Substrate activity at PYSOCA in human CMEC/D3 cells assessed as transporter-mediated drug uptake measured for 1 min at 37degC in presence of NH4Cl under intracellular acidification condition; type: ADME, cell-based
Summary of the method: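 hCMEC/D3 cells were pretreated in transport buffer with or without 30 mM NH4Cl. Uptake was then measured at 37 °C for 1 min with or without 30 mM NH4Cl (Control, Pre and Acute conditions). Mean ± S.E., n = 4.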

[5] = Substrate activity at PYSOCA in human CMEC/D3 cells assessed as transporter-mediated drug uptake measured for 2 mins at 37degC in presence of diphenhydramine; type: ADME, cell-based
Summary of the method: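 Uptake by hCMEC/D3 cells was measured at various substrate concentrations, at 37 °C for 2 min, with or without diphenhydramine (100 µM). Data were analysed by Michaelis-Menten and Lineweaver-Burk plots using nonlinear least-squares regression (Eqs. 1 and 2). Mean ± S.E., n = 4.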

inhibition [1]: 11% | pIC50 (Histone deacetylase 2): 5.26 | inhibition [2]: < 10% | inhibition [3]: < 10% | Activity [4]: Active | Activity [5]: Not Active
SMILES: COc1ccc(CN(CCN(C)C)c2ccc(C(=O)Nc3ccccc3N)cn2)cc1
